As usually defined, the IC50 is the midpoint of a concentration-inhibition curve. By inhibition is commonly meant the relative decrease from the control value, in per cent.

Assay [1] deals with Raji. Nature of the assay: Antiproliferative activity against human Raji cells after 72 hrs by MTT assay. The class given is functional, cell-based. Background: Tetrazolium dyes change colour on reduction, which living cells bring about.
The target in assay [2] is T1, Protein deacetylase HDAC6 (Homo sapiens) (UniProt Q9UBN7).
T1 sequence (whole entry): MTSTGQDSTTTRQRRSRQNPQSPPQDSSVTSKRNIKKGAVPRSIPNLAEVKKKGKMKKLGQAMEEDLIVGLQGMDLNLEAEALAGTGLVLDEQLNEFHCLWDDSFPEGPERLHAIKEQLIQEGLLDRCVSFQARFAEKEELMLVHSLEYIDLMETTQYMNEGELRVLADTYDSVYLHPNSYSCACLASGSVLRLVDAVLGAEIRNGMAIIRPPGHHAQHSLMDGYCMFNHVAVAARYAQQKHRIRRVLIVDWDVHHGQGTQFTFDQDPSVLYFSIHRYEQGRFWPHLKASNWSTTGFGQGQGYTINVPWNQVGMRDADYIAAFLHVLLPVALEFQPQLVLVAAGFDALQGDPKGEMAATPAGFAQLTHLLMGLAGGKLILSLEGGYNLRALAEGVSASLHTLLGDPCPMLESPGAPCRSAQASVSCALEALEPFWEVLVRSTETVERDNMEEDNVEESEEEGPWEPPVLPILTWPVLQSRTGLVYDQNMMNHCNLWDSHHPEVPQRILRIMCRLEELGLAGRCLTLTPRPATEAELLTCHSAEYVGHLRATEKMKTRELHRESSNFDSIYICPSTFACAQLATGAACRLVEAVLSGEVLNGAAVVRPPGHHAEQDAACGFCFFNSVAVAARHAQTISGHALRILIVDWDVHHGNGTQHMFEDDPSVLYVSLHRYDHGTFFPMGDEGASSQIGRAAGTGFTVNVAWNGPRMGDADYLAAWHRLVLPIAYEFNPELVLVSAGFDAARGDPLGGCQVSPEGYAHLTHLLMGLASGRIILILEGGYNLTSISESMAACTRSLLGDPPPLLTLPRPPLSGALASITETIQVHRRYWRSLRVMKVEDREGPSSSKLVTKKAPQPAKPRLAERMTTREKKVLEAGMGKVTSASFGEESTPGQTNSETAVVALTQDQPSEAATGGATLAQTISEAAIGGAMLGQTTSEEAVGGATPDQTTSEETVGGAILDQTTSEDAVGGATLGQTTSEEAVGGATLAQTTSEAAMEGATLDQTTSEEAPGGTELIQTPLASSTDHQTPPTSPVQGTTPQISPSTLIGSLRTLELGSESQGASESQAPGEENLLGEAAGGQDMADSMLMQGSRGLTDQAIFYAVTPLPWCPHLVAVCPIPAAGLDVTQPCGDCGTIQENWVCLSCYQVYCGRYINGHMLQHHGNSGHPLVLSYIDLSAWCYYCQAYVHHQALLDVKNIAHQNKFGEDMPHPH
Nature of the assay: Inhibition of recombinant full length HDAC6 (unknown origin) using Ac-peptide-AMC as substrate at 100 nM after 1 hr by fluorescence assay relative to control. The method in brief: (§1)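 Full-length recombinant HDAC1 or HDAC6 was incubated with compound, trypsin and Ac-peptide-AMC substrate for 1 h at room temperature. Fluorescence was read at ex 355/em 460 nm. Inhibition was calculated against the DMSO vehicle control.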

Assay [3] concerns the target Histone deacetylase 1 (Homo sapiens, UniProt Q13547). As to the kind of experiment: Inhibition of recombinant full length HDAC1 (unknown origin) using Ac-peptide-AMC as substrate at 100 nM after 1 hr by fluorescence assay relative to control. An outline of the steps: as §1

Histone deacetylase 1, sequence (Q13547 whole entry): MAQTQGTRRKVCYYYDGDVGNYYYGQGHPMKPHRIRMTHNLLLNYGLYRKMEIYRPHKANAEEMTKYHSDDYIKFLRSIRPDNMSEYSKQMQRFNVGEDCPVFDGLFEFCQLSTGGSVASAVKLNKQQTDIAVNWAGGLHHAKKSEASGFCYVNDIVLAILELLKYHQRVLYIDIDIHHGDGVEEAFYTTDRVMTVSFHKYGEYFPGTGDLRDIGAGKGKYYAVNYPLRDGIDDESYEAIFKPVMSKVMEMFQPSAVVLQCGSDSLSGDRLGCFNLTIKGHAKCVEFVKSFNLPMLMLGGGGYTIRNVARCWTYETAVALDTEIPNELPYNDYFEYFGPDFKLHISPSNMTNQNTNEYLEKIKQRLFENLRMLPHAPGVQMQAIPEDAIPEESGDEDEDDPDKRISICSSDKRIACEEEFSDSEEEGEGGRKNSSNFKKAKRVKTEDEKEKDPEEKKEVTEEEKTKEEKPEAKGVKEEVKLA

As for `CN(Cc1nc(C2CCN(Cc3ccccc3Cl)CC2)no1)c1ncc(C(=O)NO)cn1`, the IC50 in assay [1] was found to be 48.3 nM. Further, the inhibition turned out to be 55% in assay [2] and 93% in assay [3].
The matching figures for `CN(Cc1nc(C2CCN(Cc3ccc(C#N)cc3)CC2)no1)c1ncc(C(=O)NO)cn1`: 117 nM, 38% and 68%.
For the compound `O=C(/C=C/c1ccc(OCc2nc(C3CCN(Cc4ccc(F)cc4F)CC3)no2)cc1)NO`, the inhibition worked out at 74% in assay [2] and 35% in assay [3].
The corresponding values for `O=C(/C=C/c1ccc(OCc2nc(C3CCN(Cc4ccc(Br)cc4)CC3)no2)cc1)NO` are 58% and 6%.
On to `CN(Cc1nc(C2CCN(Cc3ccccc3F)CC2)no1)c1ncc(C(=O)NO)cn1`, for which, in assay [1], 98.6 nM corresponded to half-maximal inhibition (IC50). The inhibition in assay [2] amounted to 44%; in assay [3], 84%.
As to `O=C(/C=C/c1ccc(OCc2nc(C3CCN(Cc4cccc(F)c4)CC3)no2)cc1)NO`, the inhibition amounted to 73% in assay [2] and 35% in assay [3].
As for `Cc1ccc(CN2CCC(c3noc(CN(C)c4ncc(/C=C/C(=O)NO)cn4)n3)CC2)cc1`, it took 292 nM to reach half-maximal inhibition in assay [1] (IC50). Moreover, the inhibition in assay [2] was found to be 60%; in assay [3], 61%.
As to `N#Cc1ccccc1CN1CCC(c2noc(COc3ccc(/C=C/C(=O)NO)cc3)n2)CC1`, the inhibition in assay [2] stood at 65%; in assay [3], 36%.
The matching figures for `O=C(/C=C/c1ccc(OCc2nc(C3CCN(Cc4ccccc4Cl)CC3)no2)cc1)NO`: 59% and 8%.
The matching figures for `Cc1ccc(CN2CCC(c3noc(COc4ccc(/C=C/C(=O)NO)cc4)n3)CC2)cc1`: 76% and 32%.
The corresponding values for `O=C(/C=C/c1ccc(OCc2nc(C3CCN(Cc4ccccc4)CC3)no2)cc1)NO` are 71% and 35%.
As for `C=CCN1CCC(c2noc(COc3ccc(CCC(=O)NO)cc3)n2)CC1`, the figures for the inhibition in assay [2] and in assay [3] were 15% and 4%, respectively.
Take `O=C(/C=C/c1ccc(OCc2nc(C3CCN(Cc4ccccc4F)CC3)no2)cc1)NO`: the inhibition in assay [2] amounted to 68%; in assay [3], 31%.
Consider `O=C(CCc1ccc(OCc2nc(C3CCN(Cc4ccccc4)CC3)no2)cc1)NO`, for which the inhibition worked out at 22% in assay [2] and 11% in assay [3].
The matching figures for `O=C(/C=C/c1ccc(OCc2nc(C3CCN(Cc4ccc(F)cc4)CC3)no2)cc1)NO`: 75% and 38%.
For the compound `CN(Cc1nc(C2CCN(Cc3ccc(C(F)(F)F)cc3)CC2)no1)c1ncc(C(=O)NO)cn1`, in assay [1], 207 nM corresponded to half-maximal inhibition (IC50). Moreover, the inhibition in assay [2] came to 30%; in assay [3], 62%.
The matching figures for `CN(Cc1nc(C2CCN(Cc3ccc(F)cc3)CC2)no1)c1ncc(C(=O)NO)cn1`: 22 nM, 65% and 92%.
For the compound `CCCN1CCC(c2noc(COc3ccc(/C=C/C(=O)NO)cc3)n2)CC1`, the inhibition in assay [2] was 69%; in assay [3], 40%.
In the case of `Cc1cccc(CN2CCC(c3noc(CN(C)c4ncc(C(=O)NO)cn4)n3)CC2)c1`, the IC50 in assay [1] turned out to be 47.3 nM. In addition, the inhibition in assay [2] came out at 54%; in assay [3] it was 93%.
The matching figures for `CN(Cc1nc(C2CCN(Cc3ccccc3)CC2)no1)c1ncc(/C=C/C(=O)NO)cn1`: 547 nM, 55% and 65%.
For `Cc1ccccc1CN1CCC(c2noc(COc3ccc(/C=C/C(=O)NO)cc3)n2)CC1`, the inhibition in assay [2] was found to be 68%; in assay [3] it was 14%.
As to `CN(Cc1nc(C2CCN(Cc3ccc(F)cc3Cl)CC2)no1)c1ncc(C(=O)NO)cn1`, the IC50 in assay [1] came out at 116 nM. Further, the inhibition in assay [2] is 49%; in assay [3], 73%.
In assay [1], `CN(Cc1nc(C2CCN(Cc3ccccc3)CC2)no1)c1ncc(C(=O)NO)cn1` came in with an IC50 of 27.6 nM. Also, the inhibition in assay [2] was found to be 63%; in assay [3], 96%.
For `CCCN1CCC(c2noc(COc3ccc(CCC(=O)NO)cc3)n2)CC1`, the inhibition stood at 13% in assay [2] and 5% in assay [3].
The corresponding values for `O=C(/C=C/c1ccc(OCc2nc(C3CCN(Cc4ccccc4[N+](=O)[O-])CC3)no2)cc1)NO` are 63% and 19%.
Regarding `CN(Cc1nc(C2CCN(Cc3ccc(F)cc3F)CC2)no1)c1ncc(C(=O)NO)cn1`, the IC50 in assay [1] is 34.3 nM. Besides, the inhibition stood at 66% in assay [2] and 88% in assay [3].
As for `Cc1ccc(CN2CCC(c3noc(COc4ccc(CCC(=O)NO)cc4)n3)CC2)cc1`, the inhibition in assay [2] came to 28%; in assay [3], 12%.
The corresponding values for `Cc1cccc(CN2CCC(c3noc(COc4ccc(/C=C/C(=O)NO)cc4)n3)CC2)c1` are 73% and 25%.
The corresponding values for `O=C(NO)c1ccc(OCc2nc(C3CCN(Cc4ccccc4)CC3)no2)cc1` are 66% and 29%.
The matching figures for `COc1ccc(CN2CCC(c3noc(COc4ccc(/C=C/C(=O)NO)cc4)n3)CC2)cc1`: 75% and 36%.
Take `C=CCN1CCC(c2noc(COc3ccc(/C=C/C(=O)NO)cc3)n2)CC1`: the inhibition in assay [2] was 66%; in assay [3], 34%.
The corresponding values for `O=C(Cc1ccc(OCc2nc(C3CCN(Cc4ccccc4)CC3)no2)cc1)NO` are 35% and 18%.
The corresponding values for `O=C(/C=C/c1ccc(OCc2nc(C3CCN(Cc4ccc(F)c(F)c4)CC3)no2)cc1)NO` are 60% and 17%.

Values taken from ChEMBL document CHEMBL4364248, “Discovery of 1,2,4-oxadiazole-Containing hydroxamic acid derivatives as histone deacetylase inhibitors potential application in cancer therapy” (Eur J Med Chem, 2019).
